Published values of several laboratories.
Lines come from different studies, so protocols differ.
Read-out: cell growth or viability

| SMILES | cell line | assay | conditions | measurement | value |
| --- | --- | --- | --- | --- | --- |
| Cc1cn(CC(c2cn(C)c3ccccc23)c2cn(C)c3ccccc23)nn1 | human Fibroblast | MTS | 20 µM, 24 h | inhibition | 17.1% |
| Fc1ccc(Nc2nccc(NC3CCCCC3)n2)cc1 | MV4-11 | ATP luminescence | 72 h | EC50 | > 3 µM |
| CCc1ncn(CC(c2c[nH]c3ccc(C)cc23)c2c[nH]c3ccc(C)cc23)c1C(=O)OC | human Fibroblast | MTS | 20 µM, 24 h | inhibition | 6.7% |
| COc1ccc(-c2ccc(-c3ccc(C(=N)N)nc3)s2)cc1 | LOX IMVI | SRB |  | GI50 | 1.88 µM |
| CCCCCCCCCCCCCCCCOP(=O)([O-])OCC[N+](C)(C)C | human Fibroblast | MTS | 20 µM, 24 h | inhibition | 46.2% |
| COc1cc(-c2ccc(-c3ccc(C(=N)N)nc3)s2)cc(OC)c1OC | LOX IMVI | SRB |  | GI50 | 1.87 µM |
| CC(C)(CO)Cn1nc(-c2ccc3nc(OC4CC4)ccc3c2)c2c(N)ncnc21 | CRL8155 |  |  | GI50 | > 10 µM |
| Cc1cc2c(cc1N1C(=O)c3cccc4c(CCCO)ccc(c34)C1=O)n(C)c(=O)n2C (racemic) | 769-P | resazurin |  | GI50 | 3.21 µM |
| CC(C)Nc1ccnc(Nc2cccc(-c3ccccc3)c2)n1 | MV4-11 | ATP luminescence | 72 h | EC50 | 3.98 µM |
| CC(C)c1ccccc1S(=O)(=O)c1cc(N)c2ncccc2c1[N+](=O)[O-] | HN-6 |  | 72 h | IC50 | > 20 µM |
| CC(C)=CCC[C@](C)(O)[C@H]1CC[C@]2(C)[C@@H]1[C@H](O)C[C@@H]1[C@@]3(C)CC[C@H](O[C@@H]4O[C@H](CO)[C@@H](O)[C@H](O)[C@H]4O[C@@H]4O[C@H](CO)[C@@H](O)[C@H](O)[C@H]4O)C(C)(C)[C@@H]3CC[C@]12C | BEAS-2B | MTT | 72 h | IC20 | > 100 µM |
| CC[C@H](C)Nc1ccnc(Nc2cccc(-c3cccnc3)c2)n1 | MV4-11 | ATP luminescence | 72 h | EC50 | 0.065 µM |
| COC(C)(C)CCC[C@](C)(O)[C@H]1CC[C@]2(C)[C@@H]1[C@H](O)C[C@@H]1[C@@]3(C)CC[C@H](O)C(C)(C)[C@@H]3CC[C@]12C | BEAS-2B | MTT | 72 h | IC80 | > 100 µM |
| CC(C)Nc1ccnc(Nc2cccc(-c3nccs3)c2)n1 | MV4-11 | ATP luminescence | 72 h | EC50 | 9.46 µM |
| CCN(CC)CCOC(=O)C1(c2ccc([N+](=O)[O-])cc2)CCCC1 | HN-6 |  | 72 h | IC50 | > 20 µM |
| CC(C)Nc1ccnc(Nc2cccc(-c3ccncc3)c2)n1 | MV4-11 | ATP luminescence | 72 h | EC50 | > 15 µM |
| CC(C)(CO)Cn1nc(-c2ccc3cc(OC4CC4)ccc3c2)c2c(N)ncnc21 | CRL8155 |  |  | GI50 | > 10 µM |
